Experimental data taken from ChEMBL document CHEMBL5661985, “In silico design of novel probes for the atypical opioid receptor MRGPRX2” (Nat Chem Biol, 2017).
Activity calls are given as the source filed them. The calls are words filed in the database; no cut-off is given here. Where a SMILES comes first, the peptide text is derived from it.

Tests used:
[1] = target: T1, Mas-related G-protein coupled receptor member X2 (Homo sapiens) (UniProt Q96LB1); experiment: Agonist activity at MRGPRX2 (unknown origin) expressed in HTLA cells assessed as induction of beta-arrestin 2 recruitment <100 uM incubated for 18 to 24 hrs by PRESTO-Tango assay; format: functional, cell-based; conditions: filed as agonist, time 18-24 hrs
T1 sequence (whole entry): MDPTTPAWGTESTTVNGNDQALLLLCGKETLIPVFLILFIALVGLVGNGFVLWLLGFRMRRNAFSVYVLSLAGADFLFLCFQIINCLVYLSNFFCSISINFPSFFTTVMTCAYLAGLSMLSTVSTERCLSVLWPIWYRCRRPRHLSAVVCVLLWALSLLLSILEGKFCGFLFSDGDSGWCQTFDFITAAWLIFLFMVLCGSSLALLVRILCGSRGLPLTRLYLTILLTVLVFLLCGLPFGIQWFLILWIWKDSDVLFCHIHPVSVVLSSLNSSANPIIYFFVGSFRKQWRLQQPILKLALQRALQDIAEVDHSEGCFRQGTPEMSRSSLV
Summary of the method: (§1)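 β-arrestin2 recruitment by PRESTO-Tango: HTLA cells transiently transfected (calcium phosphate) with codon-optimized MRGPRX2-Tango (WT or point mutant) or MRGPRB2-Tango, plated next day 20,000 cells/well on poly-L-lysine; drug in HBSS/20 mM HEPES/0.3% BSA pH 7.4 for 18–24 h; Bright-Glo luminescence (RLU); curves n=3 in triplicate, mutants n=4 in triplicate.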

[2] = target: T2, Mas-related G-protein coupled receptor member X2 (Homo sapiens, UniProt Q96LB1); experiment: Agonist activity at MRGPRX2 (unknown origin) expressed in HTLA cells assessed as induction of beta-arrestin 2 recruitment incubated for 18 to 24 hrs by PRESTO-Tango assay; format: functional, cell-based
T2 sequence (Q96LB1 whole entry): T1 sequence (whole entry)

[3] = target: Pituitary adenylate cyclase-activating polypeptide type I receptor (Homo sapiens) (UniProt P41586); experiment: Agonist activity at ADCYAP1 receptor (unknown origin)
Pituitary adenylate cyclase-activating polypeptide type I receptor (Homo sapiens), sequence (P41586 21-468 limits assumed): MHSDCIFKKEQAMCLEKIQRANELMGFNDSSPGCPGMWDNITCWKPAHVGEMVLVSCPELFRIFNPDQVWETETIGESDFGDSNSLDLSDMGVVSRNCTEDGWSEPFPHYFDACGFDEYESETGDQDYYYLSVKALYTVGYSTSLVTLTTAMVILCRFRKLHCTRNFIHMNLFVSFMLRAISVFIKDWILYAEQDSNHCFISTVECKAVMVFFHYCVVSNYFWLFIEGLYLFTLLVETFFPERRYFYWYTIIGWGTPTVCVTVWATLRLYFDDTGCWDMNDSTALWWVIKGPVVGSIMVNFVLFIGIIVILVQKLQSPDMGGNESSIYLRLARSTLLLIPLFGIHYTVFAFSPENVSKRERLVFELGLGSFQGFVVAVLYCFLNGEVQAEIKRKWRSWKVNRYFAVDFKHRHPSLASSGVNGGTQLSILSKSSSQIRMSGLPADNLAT
Summary of the method: (§2)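 PRESTO-Tango β-arrestin2 recruitment; HTLA cells (HEK-T stably expressing β-arrestin2-TEV and tTA-dependent luciferase) transfected by calcium phosphate with receptor-Tango construct, replated next day at 20,000 cells/well; compounds in HBSS/20 mM HEPES/0.3% BSA pH 7.4, 18–24 h; Bright-Glo luminescence after 15 min RT, read as RLU; ≥2-fold over basal scored active.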

[4] = target: Glucose-dependent insulinotropic receptor (Homo sapiens) (UniProt Q8TDV5); experiment: Agonist activity at GPR119 receptor (unknown origin); format: functional; summary of the method: as §2
[5] = target: Beta-3 adrenergic receptor (Homo sapiens) (UniProt P13945); experiment: Agonist activity at ADRB3 receptor (unknown origin); format: functional; summary of the method: as §2
Beta-3 adrenergic receptor (Homo sapiens), sequence (P13945 whole entry, looked up): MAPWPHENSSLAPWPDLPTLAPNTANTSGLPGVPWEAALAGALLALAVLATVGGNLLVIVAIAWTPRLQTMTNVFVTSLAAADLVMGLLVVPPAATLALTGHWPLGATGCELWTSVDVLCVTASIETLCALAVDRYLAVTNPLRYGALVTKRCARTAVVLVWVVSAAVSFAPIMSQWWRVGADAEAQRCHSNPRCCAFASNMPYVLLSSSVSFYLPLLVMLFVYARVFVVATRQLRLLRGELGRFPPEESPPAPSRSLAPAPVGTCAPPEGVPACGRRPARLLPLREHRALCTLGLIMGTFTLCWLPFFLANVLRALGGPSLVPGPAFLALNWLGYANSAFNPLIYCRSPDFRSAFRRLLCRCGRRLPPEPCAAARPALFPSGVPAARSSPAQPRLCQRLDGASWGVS

[6] = target: Glucagon-like peptide 1 receptor (Homo sapiens) (UniProt P43220); experiment: Agonist activity at GLP1R (unknown origin); format: functional; summary of the method: as §2
Glucagon-like peptide 1 receptor (Homo sapiens), sequence (P43220 whole entry): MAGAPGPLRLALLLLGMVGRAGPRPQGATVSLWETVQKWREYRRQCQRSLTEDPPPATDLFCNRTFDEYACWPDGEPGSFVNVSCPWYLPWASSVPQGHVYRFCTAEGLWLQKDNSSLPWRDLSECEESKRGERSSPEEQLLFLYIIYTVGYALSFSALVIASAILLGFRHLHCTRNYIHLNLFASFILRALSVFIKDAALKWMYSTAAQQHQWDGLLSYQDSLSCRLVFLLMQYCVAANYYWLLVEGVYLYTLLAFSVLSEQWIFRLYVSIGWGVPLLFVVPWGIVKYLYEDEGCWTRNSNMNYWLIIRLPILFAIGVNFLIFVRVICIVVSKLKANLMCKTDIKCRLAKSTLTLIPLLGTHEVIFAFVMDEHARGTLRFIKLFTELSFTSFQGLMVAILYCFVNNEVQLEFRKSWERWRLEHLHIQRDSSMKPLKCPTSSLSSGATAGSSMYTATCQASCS

[7] = target: Lutropin-choriogonadotropic hormone receptor (Homo sapiens) (UniProt P22888); experiment: Agonist activity at LHCGR (unknown origin); format: functional; summary of the method: as §2
[8] = target: Muscarinic acetylcholine receptor M2 (Homo sapiens) (UniProt P08172); experiment: Agonist activity at CHRM2 receptor (unknown origin); format: functional; summary of the method: as §2
Muscarinic acetylcholine receptor M2 (Homo sapiens), sequence (P08172 whole entry): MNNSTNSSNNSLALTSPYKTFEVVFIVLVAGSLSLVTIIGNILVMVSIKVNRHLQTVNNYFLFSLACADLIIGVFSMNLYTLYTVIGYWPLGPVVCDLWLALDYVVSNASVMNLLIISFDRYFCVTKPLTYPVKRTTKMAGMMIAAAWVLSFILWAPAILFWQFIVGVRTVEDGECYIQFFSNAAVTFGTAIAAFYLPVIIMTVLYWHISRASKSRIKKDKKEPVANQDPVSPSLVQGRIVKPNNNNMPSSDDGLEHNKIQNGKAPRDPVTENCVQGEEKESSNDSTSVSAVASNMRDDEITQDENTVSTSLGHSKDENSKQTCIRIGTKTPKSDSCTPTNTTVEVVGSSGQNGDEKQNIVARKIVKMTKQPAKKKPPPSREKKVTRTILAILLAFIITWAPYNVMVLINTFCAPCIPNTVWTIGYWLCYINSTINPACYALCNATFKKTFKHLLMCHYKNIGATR

[9] = target: G-protein coupled receptor 15 (Homo sapiens) (UniProt P49685); experiment: Agonist activity at GPR15 receptor (unknown origin); format: functional; summary of the method: as §2
[10] = target: D(4) dopamine receptor (Homo sapiens) (UniProt P21917); experiment: Agonist activity at DRD4 receptor (unknown origin); format: functional; summary of the method: as §2
[11] = target: Proteinase-activated receptor 2 (Homo sapiens) (UniProt P55085); experiment: Agonist activity at F2R-L1 receptor (unknown origin); summary of the method: as §2
[12] = target: Cannabinoid receptor 2 (Homo sapiens) (UniProt P34972); experiment: Agonist activity at CNR2 receptor (unknown origin); format: functional; summary of the method: as §2
Cannabinoid receptor 2 (Homo sapiens), sequence (P34972 whole entry): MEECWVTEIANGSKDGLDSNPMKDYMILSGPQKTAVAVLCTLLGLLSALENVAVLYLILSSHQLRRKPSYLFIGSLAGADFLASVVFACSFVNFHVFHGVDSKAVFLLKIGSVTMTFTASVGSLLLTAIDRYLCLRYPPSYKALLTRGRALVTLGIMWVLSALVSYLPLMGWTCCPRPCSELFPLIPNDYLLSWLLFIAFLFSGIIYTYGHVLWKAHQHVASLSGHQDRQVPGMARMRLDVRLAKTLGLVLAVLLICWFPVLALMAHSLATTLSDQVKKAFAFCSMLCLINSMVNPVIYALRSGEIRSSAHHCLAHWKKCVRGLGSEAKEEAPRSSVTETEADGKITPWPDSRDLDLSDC

[13] = target: 5-hydroxytryptamine receptor 2A (Homo sapiens) (UniProt P28223); experiment: Agonist activity at HTR2 receptor (unknown origin); format: functional; summary of the method: as §2
5-hydroxytryptamine receptor 2A (Homo sapiens), sequence (P28223 whole entry): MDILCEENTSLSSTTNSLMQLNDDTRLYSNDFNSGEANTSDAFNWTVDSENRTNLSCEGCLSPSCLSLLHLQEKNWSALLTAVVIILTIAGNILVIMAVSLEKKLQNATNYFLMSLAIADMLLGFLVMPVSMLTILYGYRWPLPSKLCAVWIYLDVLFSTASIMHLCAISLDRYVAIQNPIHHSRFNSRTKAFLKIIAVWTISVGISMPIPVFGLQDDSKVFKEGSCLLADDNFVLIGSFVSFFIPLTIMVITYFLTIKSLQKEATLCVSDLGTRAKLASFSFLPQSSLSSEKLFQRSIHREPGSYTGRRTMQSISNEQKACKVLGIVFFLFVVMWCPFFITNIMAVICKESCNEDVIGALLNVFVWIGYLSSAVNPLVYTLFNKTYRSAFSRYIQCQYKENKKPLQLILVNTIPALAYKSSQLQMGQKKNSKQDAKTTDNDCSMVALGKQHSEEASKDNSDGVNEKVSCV

[14] = target: Alpha-1A adrenergic receptor (Homo sapiens) (UniProt P35348); experiment: Agonist activity at ADRA1A receptor (unknown origin); format: functional; summary of the method: as §2
[15] = target: T1, Mas-related G-protein coupled receptor member X2 (Homo sapiens); experiment: Agonist activity at N-terminal Flag-tagged human MRGPRX2 receptor expressed in tetracycline-induced FLP-IN/T-REX 293 cells assessed as increase in intracellular calcium release <100 uM by FLIPR assay; format: functional, cell-based; conditions: filed as agonist
Summary of the method: (§3)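 FLIPR calcium: FLP-IN/T-REX HEK-293-T stable line with N-terminal FLAG codon-optimized receptor, induced 24 h with 1 μg/mL tetracycline in 1% dialyzed FBS (uninduced cells as control); FLIPR calcium dye plus 2.5 mM probenecid 1 h 37°C; 10 s baseline, then drug in HBSS/20 mM HEPES/probenecid pH 7.4, 16-point curve 10 μM to 0.003 nM; fluorescence 120 s; fold over basal, n=3 triplicate.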

[16] = target: Alpha-1B adrenergic receptor (Homo sapiens) (UniProt P35368); experiment: Agonist activity at ADRA1B receptor (unknown origin); format: functional; summary of the method: as §2
Alpha-1B adrenergic receptor (Homo sapiens), sequence (P35368 whole entry): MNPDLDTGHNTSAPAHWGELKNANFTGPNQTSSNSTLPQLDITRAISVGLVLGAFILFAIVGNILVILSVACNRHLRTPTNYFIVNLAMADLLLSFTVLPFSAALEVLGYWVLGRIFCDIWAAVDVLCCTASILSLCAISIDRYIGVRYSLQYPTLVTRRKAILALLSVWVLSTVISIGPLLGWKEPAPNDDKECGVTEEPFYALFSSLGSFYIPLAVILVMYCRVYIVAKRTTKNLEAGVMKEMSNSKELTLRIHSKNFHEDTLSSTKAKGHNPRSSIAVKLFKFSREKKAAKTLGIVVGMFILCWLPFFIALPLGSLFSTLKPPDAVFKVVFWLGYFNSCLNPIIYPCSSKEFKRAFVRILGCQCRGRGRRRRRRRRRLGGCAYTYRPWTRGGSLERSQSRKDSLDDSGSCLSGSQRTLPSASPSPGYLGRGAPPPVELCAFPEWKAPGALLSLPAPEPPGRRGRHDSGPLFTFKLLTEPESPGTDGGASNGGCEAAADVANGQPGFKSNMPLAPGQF

[17] = target: 5-hydroxytryptamine receptor 1A (Homo sapiens) (UniProt P08908); experiment: Agonist activity at HTR1A receptor (unknown origin); format: functional; summary of the method: as §2
[18] = target: Alpha-2C adrenergic receptor (Homo sapiens) (UniProt P18825); experiment: Agonist activity at ADRA2C receptor (unknown origin); summary of the method: as §2
Alpha-2C adrenergic receptor (Homo sapiens), sequence (P18825 whole entry): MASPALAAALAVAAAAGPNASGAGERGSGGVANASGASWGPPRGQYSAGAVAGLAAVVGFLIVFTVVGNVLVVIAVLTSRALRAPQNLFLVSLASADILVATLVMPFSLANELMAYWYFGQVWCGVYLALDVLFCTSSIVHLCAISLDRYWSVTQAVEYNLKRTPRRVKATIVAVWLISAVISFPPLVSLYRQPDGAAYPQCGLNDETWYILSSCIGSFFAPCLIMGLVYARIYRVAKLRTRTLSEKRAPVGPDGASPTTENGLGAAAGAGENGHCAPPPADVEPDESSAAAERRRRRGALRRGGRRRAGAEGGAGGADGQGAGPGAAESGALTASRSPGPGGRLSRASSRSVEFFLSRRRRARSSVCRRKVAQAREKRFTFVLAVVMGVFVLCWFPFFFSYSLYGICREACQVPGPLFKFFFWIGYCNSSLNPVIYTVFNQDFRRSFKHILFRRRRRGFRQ

[19] = target: Prosaposin receptor GPR37 (Homo sapiens) (UniProt O15354); experiment: Agonist activity at GPR37 receptor (unknown origin); format: functional; summary of the method: as §2
[20] = target: Gastrin-releasing peptide receptor (Homo sapiens) (UniProt P30550); experiment: Agonist activity at GRPR (unknown origin); format: functional; summary of the method: as §2
Gastrin-releasing peptide receptor (Homo sapiens), sequence (P30550 whole entry, looked up): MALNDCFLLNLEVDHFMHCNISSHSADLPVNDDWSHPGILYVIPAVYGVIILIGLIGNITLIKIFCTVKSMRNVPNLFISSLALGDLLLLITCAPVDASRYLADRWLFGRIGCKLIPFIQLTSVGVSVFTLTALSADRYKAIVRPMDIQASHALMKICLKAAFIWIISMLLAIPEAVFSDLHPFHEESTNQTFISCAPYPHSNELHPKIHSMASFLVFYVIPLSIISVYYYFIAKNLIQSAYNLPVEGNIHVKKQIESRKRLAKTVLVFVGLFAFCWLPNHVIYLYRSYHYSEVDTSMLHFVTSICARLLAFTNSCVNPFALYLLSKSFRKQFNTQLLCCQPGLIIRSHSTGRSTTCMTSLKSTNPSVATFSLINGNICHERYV

[21] = target: Beta-1 adrenergic receptor (Homo sapiens) (UniProt P08588); experiment: Agonist activity at ADRB1 receptor (unknown origin); format: functional; summary of the method: as §2
Beta-1 adrenergic receptor (Homo sapiens), sequence (P08588 whole entry, looked up): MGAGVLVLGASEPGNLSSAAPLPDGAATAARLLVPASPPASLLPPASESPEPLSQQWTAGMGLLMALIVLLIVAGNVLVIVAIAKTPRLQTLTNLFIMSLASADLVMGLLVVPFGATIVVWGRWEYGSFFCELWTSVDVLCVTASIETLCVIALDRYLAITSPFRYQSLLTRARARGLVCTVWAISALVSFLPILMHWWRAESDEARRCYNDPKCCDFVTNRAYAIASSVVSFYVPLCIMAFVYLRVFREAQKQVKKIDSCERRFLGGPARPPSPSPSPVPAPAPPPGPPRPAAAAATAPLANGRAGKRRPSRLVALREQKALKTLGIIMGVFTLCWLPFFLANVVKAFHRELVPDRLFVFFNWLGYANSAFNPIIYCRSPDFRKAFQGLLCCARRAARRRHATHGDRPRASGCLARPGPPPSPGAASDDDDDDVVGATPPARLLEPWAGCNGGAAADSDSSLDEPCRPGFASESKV

[22] = target: Type-1 angiotensin II receptor (Homo sapiens) (UniProt P30556); experiment: Agonist activity at AGTR1 receptor (unknown origin); format: functional; summary of the method: as §2
Type-1 angiotensin II receptor (Homo sapiens), sequence (P30556 whole entry): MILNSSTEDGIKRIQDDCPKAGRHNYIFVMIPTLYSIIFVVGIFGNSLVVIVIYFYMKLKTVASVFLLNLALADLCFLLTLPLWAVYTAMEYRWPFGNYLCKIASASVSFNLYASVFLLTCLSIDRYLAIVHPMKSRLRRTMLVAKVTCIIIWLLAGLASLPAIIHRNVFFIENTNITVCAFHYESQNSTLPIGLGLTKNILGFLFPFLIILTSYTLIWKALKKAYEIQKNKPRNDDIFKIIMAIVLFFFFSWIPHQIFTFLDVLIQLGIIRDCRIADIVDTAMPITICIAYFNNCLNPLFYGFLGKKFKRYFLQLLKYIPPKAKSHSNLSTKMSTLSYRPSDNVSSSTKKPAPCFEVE

[23] = target: Melanin-concentrating hormone receptor 2 (Homo sapiens) (UniProt Q969V1); experiment: Agonist activity at MCHR2 receptor (unknown orgini); format: functional; summary of the method: as §2
[24] = target: Alpha-1D adrenergic receptor (Homo sapiens) (UniProt P25100); experiment: Agonist activity at ADRA1D receptor (unknown origin); format: functional; summary of the method: as §2
[25] = target: T2, Mas-related G-protein coupled receptor member X2; experiment: Agonist activity at N-terminal Flag-tagged human MRGPRX2 receptor expressed in tetracycline-induced FLP-IN/T-REX 293 cells assessed as increase in intracellular calcium release by FLIPR assay; format: functional, cell-based; conditions: read-out: pEC50 (converted)
HTLA = experiment: Agonist activity at […] expressed in HTLA cells assessed as induction of beta-arrestin 2 recruitment incubated for 18 to 24 hrs by PRESTO-Tango assay; format: cell-based; conditions: Rodentia, filed as agonist, time 18-24 hrs; summary of the method: as §1
Flp-In-T-REx-293 = experiment: Agonist activity at rodent MRGPRB2 receptor expressed in tetracycline-induced FLP-IN/T-REX 293 cells assessed as increase in intracellular calcium release at 0.003 to 100000 nM by FLIPR assay; format: cell-based; conditions: Rodentia, filed as agonist, dose 0.003-100000 nM
[26] = target: T1, Mas-related G-protein coupled receptor member X2 (Homo sapiens); experiment: Agonist activity at N-terminal Flag-tagged human MRGPRX2 receptor expressed in FLP-IN/T-REX 293 cells assessed as increase in intracellular calcium release by FLIPR assay; format: functional, cell-based; conditions: filed as agonist; summary of the method: as §3
[27] = target: T1, Mas-related G-protein coupled receptor member X2 (Homo sapiens); experiment: Agonist activity at MRGPRX2 receptor in human LAD2 cells assessed as increase in intracellular calcium release by FLIPR assay; format: functional, cell-based; conditions: filed as agonist
Summary of the method: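 LAD2 human mast cells seeded 50,000/well in Tyrode's buffer with calcium dye, 1 h before drug; 10 s baseline, drug added, fluorescence followed 120 s; expressed as fold calcium release over baseline; n=3 in triplicate.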

[28] = target: T1, Mas-related G-protein coupled receptor member X2 (Homo sapiens); experiment: Agonist activity at MRGPRX2 (unknown origin) expressed in HTLA cells assessed as induction of beta-arrestin 2 recruitment at 10 uM incubated for 18 to 24 hrs by PRESTO-Tango assay; format: functional, cell-based; conditions: filed as agonist, time 18-24 hrs; summary of the method: as §1
[29] = target: T1, Mas-related G-protein coupled receptor member X2 (Homo sapiens); experiment: Agonist activity at MRGPRX2 receptor in human LAD2 cells transfected with MRGPRX2 siRNA assessed as increase in degranulation incubated for 30 mins by beta-hexosaminidase assay; format: functional, cell-based
Summary of the method: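 LAD2 cells (1.2 million/well) transfected with 25 nM MRGPRX2 siRNA pool or non-targeting pool, 72 h; 200,000 cells taken for β-hexosaminidase assay with EC80 concentration of agonist, 30 min 37°C; knockdown checked by qRT-PCR on 1 million cells; fold change % degranulation versus DMSO; two-way ANOVA with Sidak test.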

Compound: CN(C)[C@H]1CCN(c2cc(-c3ccccc3)nc3ccnn23)C1 [(S)-ZINC-3573]
- Activity [1]: Active
- EC50 ([2]; read-out: EC50): > 100 µM
- Activity [3]: inactive
- Activity [4]: inactive
- Activity [5]: inactive
- Activity [6]: inactive
- Activity [7]: inactive
- Activity [8]: inactive
- Activity [9]: inactive
- Activity [10]: inactive
- Activity [11]: inactive
- Activity [12]: inactive
- Activity [13]: inactive
- Activity [14]: inactive
- Activity [15]: Active
- Activity [16]: inactive
- Activity [17]: inactive
- Activity [18]: inactive
- Activity [19]: inactive
- Activity [20]: inactive
- Activity [21]: inactive
- Activity [22]: inactive
- Activity [23]: inactive
- Activity [24]: inactive

Compound: C[C@@H](O)[C@@H]1NC(=O)[C@H](CCCCN)NC(=O)[C@H](Cc2c[nH]c3ccccc23)NC(=O)[C@H](Cc2ccccc2)NC(=O)[C@H](Cc2ccccc2)NC(=O)[C@H](CC(N)=O)NC(=O)[C@H](CCCCN)NC(=O)[C@@H](NC(=O)[C@@H]2CCCN2)CSSC[C@@H](C(=O)N[C@@H](CCCCN)C(=O)O)NC(=O)[C@H](CO)NC(=O)[C@H](CO)NC(=O)[C@H](Cc2ccccc2)NC1=O (HELM PEPTIDE1{P.C.K.N.F.F.W.K.T.F.S.S.C.K}$PEPTIDE1,PEPTIDE1,2:R3-13:R3$$$V2.0)
- EC50 [25]: 0.417 µM
- EC50 ([2]; read-out: pEC50 (converted)): 0.145 µM
- Activity (HTLA): Active
- Activity (Flp-In-T-REx-293): Active

Compound: CC[C@H](C)[C@H](N)C(=O)N[C@@H](CC(N)=O)C(=O)N[C@@H](CC(C)C)C(=O)N[C@@H](CCCCN)C(=O)N[C@@H](C)C(=O)N[C@@H](CC(C)C)C(=O)N[C@@H](C)C(=O)N[C@@H](C)C(=O)N[C@@H](CC(C)C)C(=O)N[C@@H](C)C(=O)N[C@@H](CCCCN)C(=O)N[C@@H](CCCCN)C(=O)N[C@H](C(=O)N[C@@H](CC(C)C)C(N)=O)[C@@H](C)CC
- Activity [26]: Active
- EC50 [25]: 11.7 µM
- EC50 ([2]; read-out: pEC50 (converted)): > 31.6 µM

Compound: CN(C)C1CCN(c2cc(-c3ccccc3)nc3ccnn23)C1 (racemic)
- Activity [27]: Active
- Activity [28]: Active
- Activity [29]: inactive
